Bioassay records (PubChem BioAssay)
PostGolgi ctrl = growth inhibition of yeast control strain, primary screen, counter-screen for post-Golgi transport modulator project; efflux-deficient yeast background strain, growth absorbance A615, 16 h; inhibition, % at 10 µM; hit rate 5% among 98,000
Ecoli tolC = growth inhibitors of E. coli tolC mutant, primary screen, strain BW25113 ΔtolC::kan, 384-well | OD615 | growth inhibition, % at 10 µM (by protocol) | hit rate 2.2% among 65,000 | AID 573, 2007;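 active means growth inhibition at or above a cutoff equal to the mean over every tested compound plus 3 SD, cut at about 60% in these data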;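 further: growth measured after 20 h incubation at 37 °C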
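signal = optical density read at 615 nm | test system = E. coli ΔtolC::kan strain BW25113 | timing = 20 h compound exposure of bacteria at 37 °C | buffer or medium = LB medium plus 50 µg/mL kanamycin | compound dosing = 10 µM final, single dose | evaluation = % inhibition of E. coli growth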
PostGolgi yeast = phenotypic screen on post-Golgi transport, primary screen | inhibition, % at 10 µM | post-Golgi transport phenotypic cell assay | hit rate 0.9% among 98,000;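 further: yeast cells grown in 1536-well plates; yeast grown about 18 h at 30C before absorbance read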
Candida biofilm = clotrimazole potentiators killing Candida biofilms, primary screen, with clotrimazole, Alamar Blue; inhibition, % at 6 µM; AID 834, 2007; C. albicans biofilm + clotrimazole; hit rate 0.14% among 85,000;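 active means inhibition above 20%; inactive means inhibition below 20%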;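 further: preformed 24 hr biofilms exposed to compound for 48 hr; 0% = biofilm without compound and 100% = blank killed by clotrimazole plus chlorhexidine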
FAK blocker = FAK kinase inhibitors, primary screen, biochemical | Focal adhesion kinase 1 (Homo sapiens), Q05397 | biochemical FAK kinase activity assay | inhibition, %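 (tested at 7 µM)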 | hit rate 0.84% among 97,000 | AID 727, 2007; in the data active means inhibition above about 19%;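 further: 0% = DMSO and 100% = reference compound high control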
PTK2B oligo ant = antagonists of Pyk2 self-association, primary screen, Q293 cells, FERM NanoBiT luminescence, HTS | hit rate 0.83% among 99,000 | z-score (the deposit names both 25 µM and 10 µM) | Protein-tyrosine kinase 2-beta (Homo sapiens), Q14289 | active compounds read low;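 active means Z-score of -3 or lower, scaled per plate to the spread of control and sample wells; inactive means z-score above -3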;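 further: negative z-score means lost luminescence so less FERM oligomerization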
Active calls of the source: *; / = not tested or not shown. Rows were chosen to be rich in hits. Some 6.9% of all compounds tested hit in one or more screens of this group. Unless noted, no stated cut-off is given here; in the data, active means inhibition above about 30%; inactive means the rest.

SMILES	PostGolgi ctrl	Ecoli tolC	PostGolgi yeast	Candida biofilm	FAK blocker	PTK2B oligo ant
Cc1nc(NC(=O)c2ccc(Br)s2)sc1C(=O)N(C)C	19.6	0.3	1.3	4.7	-1.2	0.13
COc1ccc(-c2cnc(SCC(=O)Nc3ccc4c(c3)OCO4)n2Cc2ccco2)cc1	12.3	66.0*	-4.7	7.2	0.9	-2.07
CCc1nnc(NC(=O)c2cccc(C(=O)Nc3nnc(CC)s3)n2)s1	/	94.0*	/	5.2	/	/
CN(C)c1ncc(C2=C(Cl)C(=O)C(N3CCCC3)=C(Cl)C2=O)s1	/	/	/	3.2	39.4*	-0.06
Cc1nn(-c2ccccc2)c(C)c1C1C(C#N)=C(N)Oc2n[nH]c(C)c21 (centres undefined)	/	/	/	8.5	-3.4	0.62
Cc1cc(C)cc(OCC(=O)Nc2cccc(-c3nnc(-c4ccco4)o3)c2)c1	27.2	1.1	-0.9	1.7	0.8	-3.86*
S=C(Nc1ccccc1)Nc1ccc(Cl)cc1Cl	0.4	/	-2.8	/	1.1	0.89
Cc1ccc(/C=N/NC(=O)c2csc3c2CCCC3)cc1	32.4*	/	-8.0	/	-4.7	-0.12
O=C1N(Nc2ccccc2)C(c2ccc(Br)cc2)C12CCCCC2 (centres undefined)	11.8	/	-6.5	6.8	1.6	0.05
Cc1cc2c(s1)c1cnn(CC(=O)NCCc3ccccc3)c(=O)c1n2C	4.6	-9.8	4.2	/	6.1	/
O=C(c1ccccc1)c1nn(-c2cccc(Cl)c2)c2nc(-c3ccccc3)cc(=O)n12	9.5	/	-0.5	/	-6.5	-0.33
O=C(NC12CC3CC(CC(C3)C1)C2)N1CCN(c2nc(-c3ccccc3)cs2)CC1	42.3*	/	1.6	9.9	-3.2	-0.29
O=C1COc2ccccc2CN1	-7.0	/	0.8	-0.5	1.4	-0.36
CCOC(=O)c1sc(C)c(C(N)=O)c1NC1=NCCCCC1	-2.9	-38.6	-0.5	-1.8	-2.8	0.37
CCOC(=O)c1c(NC(=O)c2c(Br)cnn2CC)sc(C)c1C	/	/	/	7.4	-1.9	0.54
N#CC(c1ccc(Cl)cc1)c1nc2ccccc2nc1C(F)(F)F (centres undefined)	3.9	/	3.8	/	2.8	-1.64
COc1cccc(NC(=O)c2ccc(S(=O)(=O)N3CCCCC3)cc2)c1	-0.1	11.9	-12.8	4.0	/	/
COc1ccc(NC(=O)CS(=O)CC(=O)NCc2cccc(C(F)(F)F)c2)cc1 (centres undefined)	11.5	-0.8	1.3	-4.1	-2.1	0.35
CC(c1ccc(F)cc1)n1c(-c2ccc3ccccc3n2)n[nH]c1=S (centres undefined)	36.4*	/	-0.2	/	-7.6	-0.79
N#CC1=C(N)c2ccccc2CC12CCCCC2	38.9*	/	1.1	3.6	1.8	-0.37
COC(=O)c1ccc(CSc2nc3scc(-c4cccs4)c3c(=O)[nH]2)o1	13.9	25.9	6.9	5.0	9.6	-0.8
COC(=O)c1ccc(Oc2cc(C)nc(NCc3ccccc3)n2)cc1	5.3	7.2	-8.3	-2.8	4.7	-0.9
Clc1ccc(-n2ncc3c(NCCCn4ccnc4)ncnc32)cc1	19.7	9.1	0.7	7.7	-1.7	-0.72
c1ccc2c(c1)oc1c(NCCCn3ccnc3)ncnc12	3.5	-7.4	0.6	12.5	4.0	-0.27
CN1CCN(CC(=O)N2CCn3c4c(c5cc(C6CCCCC6)ccc53)CCCC42)CC1 (centres undefined)	86.5*	100.0*	53.2*	0.2	6.7	-0.85
SMILES	PostGolgi ctrl	Ecoli tolC	PostGolgi yeast	Candida biofilm	FAK blocker	PTK2B oligo ant
CCCCC(CC)CNC(=O)c1cc2ccccc2c(=O)o1 (centres undefined)	/	/	/	/	/	0.28
c1ccc2c(c1)ncn2CCC1CCCCC1	80.5*	48.4	-1.1	4.7	4.9	-0.36
CCN(CC)c1ccc(C=N/C(C#N)=C(\N)C#N)cc1	7.1	-13.3	5.3	10.4	4.8	-1.2
Nc1ccc(Oc2ccc3nc(-c4ccccc4)c(-c4ccc([N+](=O)[O-])cc4)nc3c2)cc1	18.6	/	37.0*	/	3.5	-1.91
O=C(CSc1c[nH]c2ccccc12)N1CCCc2ccccc21	31.4*	/	5.1	2.7	0.5	/
Cc1nn2c(N3CCOCC3)c3c(nc2c1-c1ccccc1)CCCC3	78.7*	7.0	0.6	4.9	4.0	-1.35
CCc1cc2c(=O)c(-c3nc4ccccc4n3C)c(C)oc2c(CN(CC)CC)c1O	34.6*	/	3.5	1.6	-1.8	-1.96
C=CCn1c(COc2ccc(Cl)cc2)nnc1SCc1ccc(C#N)cc1	40.7*	50.4	46.8*	5.1	2.3	-0.51
Cc1cccc(Cn2c(=O)n(Cc3ccco3)c(=O)c3ccccc32)c1	19.9	90.9*	-2.5	1.6	3.2	-1.9
CCN(C(=O)c1cc2cc(OC)ccc2oc1=O)c1ccccc1	3.2	-13.5	3.1	10.0	-3.8	0.23
CC1=CCC(C(=O)O)(C(=O)N/N=C/c2cccs2)C(c2ccc([N+](=O)[O-])cc2)C1 (centres undefined)	65.3*	/	0.9	2.7	-3.6	-1.03
Cc1cccc(-n2ncc3c(NCc4ccc5c(c4)OCO5)ncnc32)c1	18.1	75.8*	-2.8	10.6	-7.8	-1.99
COc1ccccc1OCc1ccc(C(=O)N2CCN(C(=O)c3ccco3)CC2)cc1	-6.7	-13.6	9.7	1.1	-1.6	1.12
O=C(COC(=O)c1ccccc1[N+](=O)[O-])c1ccc(C2CCCCC2)cc1	34.2*	/	-6.8	/	-0.8	0.57
N/C(Cc1ccc([N+](=O)[O-])cc1)=N\OC(=O)C(c1ccccc1)c1ccccc1	32.8*	/	-9.7	/	3.7	0.28
Cc1ccccc1-c1noc(-c2cccs2)n1	6.5	0.6	-0.8	7.9	/	/
CC1=CC(C)(C)N(C(=O)c2ccc(F)cc2)c2cc3c(cc21)OCO3	28.6	86.8*	7.9	5.2	4.2	-1.81
CCN1CCN(c2cc(C(C)(C)C)nc3c(-c4ccccc4)c(C)nn23)CC1	76.4*	/	20.6	5.4	0.1	-0.23
C=CCn1c(SCc2nc(N)nc(N(C)C)n2)nnc1-c1cccnc1	33.1*	-17.2	-2.6	0.7	0.9	0.09
c1ccc(-n2nnnc2-n2cnc3ccccc32)cc1	2.2	1.6	4.0	0.7	0.3	-0.61
CCNc1nc(NCC)nc(N/N=C/c2ccc([N+](=O)[O-])o2)n1	7.7	/	3.9	/	0.6	1.11
CC(C)CC(NC(=O)C(CC(C)C)NC(=O)OC(C)(C)C)C(N)=O (centres undefined)	/	/	/	9.0	0.2	1.74
N#Cc1nc(Cc2cccc3ccccc23)oc1N1CCCCC1	36.1*	50.8	-2.8	1.5	5.6	-1.02
Cn1c(O)c(C(C#N)=C2N=c3ccccc3=N2)c2ccccc21	8.5	/	-2.4	5.9	-1.1	-1.06
CC(=O)N(Cc1ccco1)C1(C(=O)NC2CCCCC2)CCCCC1	-7.0	-1.9	-1.8	-1.4	1.2	-0.6
